Experimental data published in ChEMBL document CHEMBL2034900, “Dual-target virtual screening by pharmacophore elucidation and molecular shape filtering” (ACS Med Chem Lett, 2012).
The source made the active and inactive calls. The rule behind the calls is not given here.

Columns and labels:
[1] = target: T1, Polyunsaturated fatty acid 5-lipoxygenase (Homo sapiens, UniProt P09917); experiment: Inhibition of recombinant 5-lipoxygenase expressed in Escherichia coli BL21 using arachidonic acid as substrate incubated for 15 mins prior to substrate addition measured after 10 mins by HPLC analysis
T1 sequence (P09917 whole entry): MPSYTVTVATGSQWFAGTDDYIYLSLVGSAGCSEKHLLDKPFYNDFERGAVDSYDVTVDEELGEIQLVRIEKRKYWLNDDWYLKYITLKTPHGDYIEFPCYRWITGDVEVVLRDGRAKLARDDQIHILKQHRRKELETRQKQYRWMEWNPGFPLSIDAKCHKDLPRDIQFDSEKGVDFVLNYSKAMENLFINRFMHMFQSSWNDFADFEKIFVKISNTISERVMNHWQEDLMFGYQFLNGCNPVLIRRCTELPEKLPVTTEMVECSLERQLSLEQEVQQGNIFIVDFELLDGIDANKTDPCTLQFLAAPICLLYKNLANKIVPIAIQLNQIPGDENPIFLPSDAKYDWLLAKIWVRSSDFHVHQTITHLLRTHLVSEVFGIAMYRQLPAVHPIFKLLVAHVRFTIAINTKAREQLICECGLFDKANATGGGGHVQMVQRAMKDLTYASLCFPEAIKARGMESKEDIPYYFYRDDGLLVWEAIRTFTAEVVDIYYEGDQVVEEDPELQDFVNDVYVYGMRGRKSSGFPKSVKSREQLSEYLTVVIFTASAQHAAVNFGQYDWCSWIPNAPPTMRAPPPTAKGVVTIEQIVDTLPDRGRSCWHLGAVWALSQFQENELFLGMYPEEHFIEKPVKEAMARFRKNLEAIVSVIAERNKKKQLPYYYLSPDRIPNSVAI
Procedure, shortened: (§1)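 Compounds were first tested at 30 μM, and IC50 values were determined only for those giving at least 50% inhibition. The 5-LO assay was cell-free with HPLC read-out, and the sEH assay used a fluorescence read-out.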

[2] = target: T2, Bifunctional epoxide hydrolase 2 (Homo sapiens) (UniProt P34913); experiment: (§2) Inhibition of soluble epoxide hydrolase using (3-Phenyl-oxiranyl)-acetic acid cyano-(6-methoxy-naphthalen-2-yl)-methyl ester) as substrate incubated for 15 mins prior to substrate addition measured every min for 15 mins by fluorometry; procedure, shortened: as §1
T2 sequence (whole entry): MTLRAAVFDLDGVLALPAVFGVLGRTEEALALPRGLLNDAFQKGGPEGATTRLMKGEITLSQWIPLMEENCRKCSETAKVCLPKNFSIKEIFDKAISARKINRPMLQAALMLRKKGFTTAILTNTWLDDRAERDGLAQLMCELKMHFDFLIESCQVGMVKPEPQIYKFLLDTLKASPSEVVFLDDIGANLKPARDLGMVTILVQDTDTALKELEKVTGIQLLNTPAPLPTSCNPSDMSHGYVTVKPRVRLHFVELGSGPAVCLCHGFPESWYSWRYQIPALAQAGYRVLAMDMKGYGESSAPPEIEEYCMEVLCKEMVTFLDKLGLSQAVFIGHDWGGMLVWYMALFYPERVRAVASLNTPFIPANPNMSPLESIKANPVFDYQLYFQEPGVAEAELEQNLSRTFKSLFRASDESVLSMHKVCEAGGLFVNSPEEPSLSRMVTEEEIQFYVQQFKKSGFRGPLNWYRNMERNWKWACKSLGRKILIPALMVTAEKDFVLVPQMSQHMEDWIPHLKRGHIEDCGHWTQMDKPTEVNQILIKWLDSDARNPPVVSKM

[3] = target: T3, Bifunctional epoxide hydrolase 2 (Homo sapiens, UniProt P34913); experiment: as §2; procedure, shortened: as §1
T3 sequence (P34913 whole entry): T2 sequence (whole entry)

| SMILES | IC50 [1] [µM] | inhibition [2] | IC50 [3] [µM] |
| --- | --- | --- | --- |
| COc1ccc(-c2nc3cc(C)ccc3[nH]2)cc1OC | 36 | – | 3.5 |
| COc1ccc(-c2nc3cc(C)ccc3o2)cc1OC | 2.7 | inactive | – |
| CN(C)c1ccc(-n2nc3ccc4ccccc4c3n2)cc1 | 2.2 | – | – |
| COc1ccc(/C=N/Nc2nc3ccccc3[nH]2)cc1OC | 8.1 | – | – |

Other lines, results leading:

| IC50 [1] [µM] | inhibition [2] | IC50 [3] [µM] | SMILES |
| --- | --- | --- | --- |
| 16 | – | – | CC(C)CC(=O)Nc1nc2c(s1)CCc1ccccc1-2 |
| 7.6 | inactive | – | COc1cccc(CNc2nc3ccccc3n2C)c1O |
| – | – | 21 | COc1ccc(CC(=O)Nc2ccc(C)cc2)cc1OC |
| – | – | 0.47 | Cn1nnc2cc(NC(=O)NCCC3=CCCCC3)ccc21 |
| – | – | 1.6 | COc1ccc(NC(=O)c2cccc(-n3cnnn3)c2)cc1 |
